Test results published in the array DNA melting data of Ke et al. (doi:10.1101/2024.01.08.574731).

Legend:
[1] = folding enthalpy; higher = less favourable; fluorescence melt of hairpins on a sequencing array, two-state fit; details: sodium 0.088 M
Summary of the method: (§1)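 Hairpins were imaged by Cy3 fluorescence on a sequenced MiSeq flow cell with annealed Cy3 and quencher oligos, in 50 mM Na-HEPES pH 8.0, 25 mM NaCl, in 2.5 °C steps up to 60 °C. Bootstrapped two-state fits of normalised signals gave melting temperature and folding enthalpy. Four replicates were combined by inverse variance, and fitted temperatures were raised by 9.35 °C to match UV melts.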

[2] = melting temperature; fluorescence melt of hairpins on a sequencing array, two-state fit, raised by 9.35 °C to match UV melts; details: sodium 0.088 M
Summary of the method: as §1

Sequence | folding enthalpy [1] [kJ/mol] | Tm [2] [°C]
GAGAGAGCGAAAGCTCTC (((..(((....)))))) | -40 | 56.7
GATCGTTAATACGATC ((((((....)))))) | -152 | 54.6
GAGGGCGCGAAAGCGCTC (((..(((....)))))) | -32.2 | 42.5
GATCTACTACTAGATC ((((((....)))))) | -131 | 37.5
GCCAGCGAAAGCTCGGGC ((((((....)))..))) | -85.6 | 52.3
CGGTCGGAAACGATACCG ((((((....)))..))) | -113 | 41.2
GTTAGCGAAAGCTGGAAC ((((((....)))..))) | -36.3 | 27
GGGATGGGAAACCGTCCC ((((.((....)).)))) | -211 | 56.5
GCGCTCCGAAAGGACGC (((.(((....)))))) | -140 | 60
GCGTCCGGAAACGGGTGC ((..(((....)))..)) | -129 | 51.2
GGGTAGACGAAAGTCCCC (((..(((....)))))) | -77.7 | 46.5
GATAGCGAAAGCTGATC ((((((....))).))) | -55.3 | 38.9
GCAACTACGAAAGTATGC (((..(((....)))))) | -69 | 32.1
GCGAGTACGAAAGTACGC (((..(((....)))))) | -50.2 | 53.1
GTGAGCTCGAAAGAGCAC (((..(((....)))))) | -41.7 | 65
GGACCCGAAAGGGTATCC ((((((....)))..))) | -46 | 38.9
GCCCTGCGAAAGCACGGC (((.(((....))).))) | -166 | 52
GGCGGGGGAAACCCCGTC (.(((((....))))).) | -94.9 | 65.1
GTCAAGGGAAACCTCGAC (((.(((....))).))) | -80.1 | 37.5
GGATCTCGAAAGAGGTCC (((.(((....))).))) | -173 | 57.3
GTCGTAGGAAACTACAAC ((.((((....)))).)) | -87.9 | 30
GGTCTGGGAAACCAGGTC (..((((....))))..) | -59.9 | 34.9
GACCGACCGAAAGGTGTC (((..(((....)))))) | -66.3 | 35.9

Sequence | folding enthalpy [1] [kJ/mol] | Tm [2] [°C]
GCATGCGAAAGCAGTTGC ((((((....)))..))) | -69 | 43
GCGTGCGAAAGCAGACGC ((((((....)))..))) | -117 | 62.7
GATCTCCGCTGAGATC ((((((....)))))) | -136 | 53.1
GGAGTCGAAAGACTTCC ((((((....))).))) | -88.6 | 48.7
GTAAGCCGAAAGGCGTAC (((.(((....))).))) | -59 | 54.4
GATCTGTTATCAGATC ((((((....)))))) | -166 | 50.7
GTACCACGAAAGTGTAC (((.(((....)))))) | -92.2 | 42.3
GGGCTCGAAAGAGGCCC ((((((....))).))) | -60 | 69
GTCGGTGGAAACACTGGC (.(.(((....))).).) | -116 | 42.8
GATTCTGAAAAGAATC ((((((....)))))) | -138 | 50
GGCTTTGCGAAAGCAGCC (((..(((....)))))) | -72.1 | 52.1
GAAGCGCCGAAAGGCTTC (((..(((....)))))) | -43.8 | 32.3
GATCACGGAAACGCGATC ((((.((....)).)))) | -143 | 48.2
TGGGAGAAATCCCA (((((....))))) | -81.5 | 40.7
GTAGGCGAAAGCCTATAC ((((((....)))..))) | -40 | 45.2
GCATTTGGAAACAAGTGC (((.(((....))).))) | -110 | 46.3
CGCTCGGAAACGAAGGCG ((((((....)))..))) | -124 | 44.7
GCGTAGGGAAACTTGCGC (((.(.(....).).))) | -119 | 42.3
GCGTTCGAACGC ((((....)))) | -151 | 56.9
GCTAACGAAAGTTCAAGC ((((((....)))..))) | -52.4 | 30.9
GTGCGCGAAAGCGATCAC ((((((....)))..))) | -56.1 | 41
GGTTGGGGAAACTCGACC (((.(.(....).).))) | -96.9 | 39.5
GATCCCTTGGGGATC ((((((...)))))) | -138 | 60.1
